Screening data: PubChem BioAssay, several laboratories
NR2E3 ag-1 – agonists of human NR2E3 nuclear receptor; Q9Y5X4; CHO-S Gal4-NCOR/VP16-NR2E3 two-hybrid, luciferase; inhibition of corepressor binding, % at 3.98 µM; 360,000 compounds, 0.35% hits;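 active means inhibition above the mean of all tested compounds plus 3 SD, cut at about 70% in these data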;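 further: 0% = DMSO with NR2E3 transfected cells and 100% = cells lacking NR2E3 construct; higher means lower luciferase signal from less NR2E3 corepressor binding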
NadD block – inhibitors of Staphylococcus aureus NadD; purified NadD enzyme, colorimetric absorbance read-out; 360,000 compounds, 0.78% hits; inhibition, % at 20 µM; in the data active means inhibition above about 26%
MsrA act – activators of bovine methionine sulfoxide reductase A. purified bovine MsrA, absorbance read-out. activation, % at 10.6 µM. 360,000 compounds, 0.3% hits; in the data active means activation above about 7.5%;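 further: 0% = vehicle and 100% = reference activator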
MsrA inh – inhibitors of bovine MsrA; purified bovine MsrA, absorbance read-out; inhibition, % at 15.5 µM; 360,000 compounds, 0.75% hits; in the data active means inhibition above about 4.5%;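 further: 0% = vehicle wells with enzyme and 100% = reference inhibitor wells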
GalR3 antag – antagonists of human GalR3; 360,000 compounds, 0.44% hits; HEK293 GalR3-CNG cAMP membrane potential fluorescence; galR3 body fused to GalR1 C-terminus; O60755; inhibition, % at 3 µM;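 active means inhibition above the screen-wide average plus 3 SD, cut at about 13% in these data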;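 further: forskolin and galanin both at EC90 stimulate the cells; cAMP rise reported by CNG channel membrane potential dye signal; 0% = forskolin plus galanin with DMSO and 100% = forskolin alone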
Target sequence (O60755 1-299 limits assumed): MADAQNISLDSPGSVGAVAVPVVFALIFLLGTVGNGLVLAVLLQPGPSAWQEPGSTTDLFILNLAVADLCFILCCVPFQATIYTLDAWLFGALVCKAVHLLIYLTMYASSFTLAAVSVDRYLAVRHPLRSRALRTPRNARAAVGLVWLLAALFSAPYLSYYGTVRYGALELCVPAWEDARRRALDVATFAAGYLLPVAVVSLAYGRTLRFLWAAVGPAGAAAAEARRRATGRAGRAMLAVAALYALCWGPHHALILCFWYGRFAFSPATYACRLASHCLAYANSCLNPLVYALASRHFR
NR2E3 ag-2 – NR2E3 (human) agonism. Q9Y5X4. GST-NR2E3/biotin-RetCOR TR-FRET, 1536-well. inhibition of corepressor binding, % at 4.78 µM. 320,000 compounds, 0.12% hits;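 active means percent inhibition above the cutoff of mean plus 3 SD of all tested compounds, set per screening campaign, cut at about 20% in these data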;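 further: 0% = DMSO wells and 100% = biotin wells as full block of FRET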
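System: GST-tagged NR2E3 plus biotinylated RetCOR corepressor; Amount: 1.35 nM GST-tagged NR2E3 final; Dosing: single nominal compound dose of 4.8 µM; Schedule: 5 h incubation at 4 °C; Technique: TR-FRET with europium anti-GST and streptavidin-D2, 340 nm excitation; Controls: biotin wells as high control, 0.6% DMSO wells as low control.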
NadD inh conf – NadD (S. aureus) inhibition, single concentration confirmation. shares compounds with NadD block. purified S. aureus NadD, colorimetric enzyme assay. inhibition, % at 20 µM. 2,000 compounds, 13% hits; in the data active means inhibition mostly above about 42%, no sharp cut-off; inactive means mostly below about 42%
Numbers without * were called inactive; nt = no result given. Rows were chosen to be rich in hits. Some 2.5% of all compounds tested hit in one or more screens of this group.

SMILES	NR2E3 ag-1	NadD block	MsrA act	MsrA inh	GalR3 antag	NR2E3 ag-2	NadD inh conf
C/C=N/NC(=O)c1cc(Br)ccc1O	-4	5	4	1	-9	-1	nt
CC(C(=O)Nc1cc(Cl)cc(Cl)c1)N1CCCC1 (stereo unspecified)	4	-5	-12	0	-11	-4	nt
COc1cc(/C=C2\C(=N)N3N=C(S(C)(=O)=O)SC3=NC2=O)ccc1OS(=O)(=O)c1ccccc1	nt	nt	nt	nt	nt	6	nt
O=c1cc(-c2ccc(O)c(-c3c(O)cc(O)c4c(=O)cc(-c5ccc(O)cc5)oc34)c2)oc2cc(O)cc(O)c12	-9	77*	-6	1	-4	2	66*
CCCCC1=CC2=CC(=O)C(C)(OC(=O)CCc3ccccc3)C(=O)C2=CO1 (stereo unspecified)	22	66*	1	-1	-7	-3	39*
O=C(C[n+]1ccc(Cc2ccccc2)cc1)Nc1ccc([N+](=O)[O-])cc1Cl	-3	-6	3	0	-6	1	nt
Oc1c(Br)cc(Br)cc1C=Nc1ccc2[nH]ncc2c1	-1	30*	-4	0	3	-5	10
COc1ccccc1NS(=O)(=O)c1cc(NC(=O)Nc2ccccc2)ccc1N1CCCCC1	-1	35*	-6	-1	-10	4	24
Cc1nn(-c2ccccc2)c(N2CCCC2)c1/C=N/Nc1ccc(S(=O)(=O)Nc2ccccc2)cc1[N+](=O)[O-]	-29	47*	-2	0	-4	-2	22
CN(C)C1=C(Cl)C(=O)N(c2ccc(Cl)c(Cl)c2)C1=O	-2	3	-2	0	-6	-1	nt
Cc1cc2nc(-c3ccc(SCC(=O)Nc4ccc5c(c4)OCCO5)nc3)[nH]c2cc1C	-5	30*	-3	3	-9	1	20
COc1ccc(-c2ccc3c(c2)S(=O)(=O)c2cccc(C(=O)NCCOc4ccccc4Cl)c2C3=O)cc1OC	4	12	-8	2	-5	nt	nt
CCOc1ccc(CCN2C(=S)N([C@@H](CC(C)C)CN3CCC[C@@H]3CN3C(=S)NC[C@@H]3Cc3ccccc3)C[C@@H]2Cc2ccc(O)cc2)cc1	7	36*	-2	0	-4	nt	1
Cc1ccc(NS(=O)(=O)c2ccc3c(c2)NC(=O)CCS3)cc1F	-29	-8	-4	1	-7	0	nt
COc1ccc(C(=O)Nn2c(SCc3cccc([N+](=O)[O-])c3)nc3ccccc3c2=O)cc1	-21	28*	-7	0	-10	-3	40
O=C(N/N=C/c1ccc(OC2CSC2)cc1)c1ccccc1	-85	-7	1	2	0	4	nt
Clc1ccc(/C=N/NC2=Nc3cccc4cccc2c34)cc1	-117	30*	1	1	-10	-5	17
COCCNC(=O)/C(C#N)=C/c1cccc(/C=C(\C#N)C(=O)NCCOC)c1	-15	-6	-2	-1	1	5	nt
COc1ccccc1NS(=O)(=O)c1ccc2oc(SCc3ccc(F)cc3)nc2c1	6	-3	-4	1	-11	-3	nt
Cc1nc(SCC(=O)c2cc3ccccc3oc2=O)c(C#N)c(-c2cccs2)c1C(=O)Nc1ccccc1	-12	33*	-3	0	5	5	2
Cc1cc(C)n(-c2nnc(C)n2/N=C/c2ccc(O)cc2)n1	0	-7	-7	3	2	5	nt
CCn1c(SCC(=O)Nc2oc(-c3ccccc3)c(-c3ccccc3)c2C#N)nnc1-c1ccco1	-40	29*	-3	1	-3	1	44
CCC(C)(C)C1CCC2(CC1)NC(=O)N(CC(=O)NC(C)CCc1ccccc1)C2=O (stereo unspecified)	13	48*	-4	0	-3	nt	-21
COc1cccc(OC)c1C(=O)NC(=S)NNC(=O)[C@H]1C[C@@H]1c1ccccc1	-1	4	-2	0	-6	-3	nt
Cc1cc(C)nc(N2CCCC(C(=O)NCc3cccs3)C2)n1 (stereo unspecified)	-20	-6	0	1	-3	0	nt
SMILES	NR2E3 ag-1	NadD block	MsrA act	MsrA inh	GalR3 antag	NR2E3 ag-2	NadD inh conf
Cc1ccc(S(=O)(=O)N2CCN(c3ncnc4scc(-c5ccc(F)cc5)c34)CC2)cc1	-28	37*	-3	0	-6	-5	14
O=c1[nH]c(Cn2nnc(-c3ccccc3)n2)nc2scc(-c3ccccc3)c12	18	30*	-10	2	-1	1	21
CCOc1ccc(CCN2C(=S)N([C@@H](Cc3ccccc3)CN3CCCC3CN3C(=S)NC[C@@H]3Cc3ccccc3)C[C@@H]2Cc2ccc(O)cc2)cc1 (stereo partly specified)	-4	50*	-2	0	-4	nt	8
CCCOc1ccc(F)cc1-c1cc(C(=O)NCc2cccc(C(F)(F)F)c2)[nH]n1	18	2	-1	0	-7	nt	nt
Cc1ccc(-c2cc(-c3ccccc3)c3c(N)c(S(C)(=O)=O)sc3n2)cc1	9	26	-5	3	0	1	nt
O=C(c1ccc(Cl)c(S(=O)(=O)Nc2ccccc2C(=O)N2CCc3ccccc3C2)c1)N1CCc2ccccc2C1	13	47*	-7	0	-10	-3	33
C#Cc1cccc(Nc2nc(NC(C)C)nc3ccsc23)c1	41	13	0	0	-8	nt	nt
CC1(c2ccccc2)CC(C)(C)n2c(O)c(C3=NC(=S)NC3=O)c3cccc1c32 (stereo unspecified)	-21	33*	-1	0	-7	-3	-1
O=C(O)C(Cc1ccccc1)Nc1ccc([N+](=O)[O-])cc1[N+](=O)[O-] (stereo unspecified)	-49	-2	-2	3	-8	2	nt
COC(=O)c1ccccc1NC(=S)N1CCN(C2CCCCC2)CC1	1	-3	-2	1	-6	2	nt
COc1ccc(NS(=O)(=O)c2cc(NC(=O)/C=C/c3cc(OC)ccc3OC)ccc2N2CCCCC2)cc1	-24	39*	0	0	-7	2	13
CC1CCCCC1NC(=O)COC(=O)c1c2c(nc3ccccc13)/C(=C\c1ccco1)CC2 (stereo unspecified)	-49	79*	-1	1	-2	nt	51*
CCCn1c(N)c(N2CCCCC2)c(=O)n(CC(=O)Nc2ccc(C(C)=O)cc2)c1=O	-2	0	-7	-1	-2	nt	nt
COc1ccccc1NC(=O)C(=O)NNC(=O)COc1ccc2ccccc2c1	-25	34*	-3	-1	-8	-2	33
Cc1cc(C)n(-c2nc3ccccc3[nH]c2=O)n1	5	3	-1	4	-1	0	nt
